Data on seven compounds can be found in ChEMBL document CHEMBL4673177, “Structure-activity relationships of sulfonamides derived from carvacrol and their potential for the treatment of Alzheimer''s disease” (RSC Med Chem, 2020).

Calls of active or inactive are those of the source. The calls are words filed in the database; no cut-off is given here.

For data set [1], the system named is Mus musculus. The experiment in a line: Antioxidant activity in STZ-induced mouse model of Alzheimer's disease assessed as increase in GSH level in brain at 30 mg/kg, ip treated from 3 to 12 days starting from 3 days post initial STZ stimulation and measured on day 17 by spectrophotometric method. The format is functional, organism-based. As to conditions: time 3-12 day. In outline:
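Brains collected one day after the last behavioural test, homogenized in phosphate buffer pH 7.4 and spun at 3000g for 15 min. Whole-brain GSH in the supernatant measured by a modified Beutler method, absorbance at 412 nm. Quantified against a GSH standard curve (5–50 μg); expressed as nmol GSH/mg protein.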

Data set [2] concerns Mus musculus. Nature of the data set: Antioxidant activity in STZ-induced mouse model of Alzheimer's disease assessed as reduction in TBARS level in brain at 30 mg/kg, ip treated from 3 to 12 days starting from 3 days post initial STZ stimulation and measured on day 17 by spectrophotometric method. The format is functional, organism-based. The conditions noted are these: time 3-12 day. Put shortly: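 After the final behavioural test, brain homogenate (phosphate buffer pH 7.4, 3000g for 15 min) used for TBARS. The mixture was vortexed and centrifuged at 4000g for 10 min. The organic layer was read at 532 nm.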

For data set [3], the system named is Mus musculus. Nature of the data set: Antialzheimer activity in streptozotocin-induced mouse model of memory impairment assessed as median time of avoidance latency descent at 30 mg/kg, ip treated from 3 to 12 days starting from 3 days post initial STZ stimulation and measured on day 16 by avoidance test (reference value: 14 sec). Format: functional. The conditions noted are these: time 3-12 day. Put shortly:
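3-month-old female mice (25.0–30.0 g), STZ given i.c.v. as 3 μL of 2.5 mg mL-1 solution, repeated after 48 h. Vehicle or compound dosed i.p. until day 12. Training: shock 0.4 mA for 2 s on stepping down from the platform. Next-day test session without shock; descent latency timed. Reported as median with interquartile interval. N = 8–10 per group.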

The subject of data set [4] is Mus musculus. Nature of the data set: Anxiolytic-like activity in STZ-induced mouse model of Alzheimer's disease assessed as open arm time permanency at 30 mg/kg, ip treated from 3 to 12 days starting from 3 days post initial STZ stimulation and measured on day 14 by elevated plus maze test (reference value: 37.6%). Format: functional. As to conditions: time 3-12 day.

Data set [5] has as its system Mus musculus. Nature of the data set: Anxiolytic-like activity in STZ-induced mouse model of Alzheimer's disease assessed as open arm frequency at 30 mg/kg, ip treated from 3 to 12 days starting from 3 days post initial STZ stimulation and measured on day 14 by elevated plus maze test (reference value: 51.17%). The conditions noted are these: time 3-12 day. Format: functional.

Data set [6] is described as follows: Effect on behavioral activity in STZ-induced mouse model of Alzheimer's disease assessed as rearing at 30 mg/kg, ip treated from 3 to 12 days by open field test (reference value: 53.60 +/- 1.62). Format: ADME, organism-based. As to conditions: in vivo, time 3-12 day.
Data set [7] can be described thus: Effect on locomotory activity in STZ-induced mouse model of Alzheimer's disease assessed as number of crossing 30 mg/kg, ip treated from 3 to 12 days by open field test (reference value: 114.00 +/- 3.12). The format is organism-based. The conditions noted are these: in vivo, time 3-12 day.
In a further data set the target is Acetylcholinesterase (Homo sapiens, UniProt P22303). The experiment in a line: Inhibition of AChE (unknown origin) using acetylthiocholine iodide as substrate preincubated for 15 mins followed by substrate addition and measured after 30 mins by Ellman's method. Background: DTNB colorimetry detects thiols as they appear.
Acetylcholinesterase, sequence (P22303 whole entry): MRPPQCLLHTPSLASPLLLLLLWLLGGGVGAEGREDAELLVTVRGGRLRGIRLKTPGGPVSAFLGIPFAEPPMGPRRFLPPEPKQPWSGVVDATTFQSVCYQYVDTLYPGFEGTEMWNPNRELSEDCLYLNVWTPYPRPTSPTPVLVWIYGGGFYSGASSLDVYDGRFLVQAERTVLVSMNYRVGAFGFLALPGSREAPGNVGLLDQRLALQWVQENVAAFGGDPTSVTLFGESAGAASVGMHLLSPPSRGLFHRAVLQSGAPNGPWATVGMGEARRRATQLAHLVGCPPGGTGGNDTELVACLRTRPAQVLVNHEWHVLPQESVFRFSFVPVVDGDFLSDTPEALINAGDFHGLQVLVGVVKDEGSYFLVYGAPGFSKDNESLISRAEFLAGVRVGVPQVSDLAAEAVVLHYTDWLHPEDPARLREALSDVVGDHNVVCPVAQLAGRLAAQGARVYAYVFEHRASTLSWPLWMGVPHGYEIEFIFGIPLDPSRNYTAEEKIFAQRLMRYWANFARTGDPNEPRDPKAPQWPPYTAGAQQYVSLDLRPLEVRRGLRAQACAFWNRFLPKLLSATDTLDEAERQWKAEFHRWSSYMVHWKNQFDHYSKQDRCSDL
For data set [8], the system named is Mus musculus. Nature of the data set: Anxiolytic-like activity in STZ-induced mouse model of Alzheimer's disease assessed as open arm time permanency at 0.5 mg/kg, ip treated from 3 to 12 days starting from 3 days post initial STZ stimulation and measured on day 14 by elevated plus maze test (reference value: 37.6%). The format is functional. As to conditions: time 3-12 day. In outline: (§1)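 Female mice given STZ i.c.v. twice (48 h apart) were treated i.p. until day 12. Each mouse was placed in the centre of the elevated plus maze facing a closed arm and observed for 5 min. N about 8–10 per group.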

Data set [9] concerns Mus musculus. The experiment in a line: Anxiolytic-like activity in STZ-induced mouse model of Alzheimer's disease assessed as open arm frequency at 0.5 mg/kg, ip treated from 3 to 12 days starting from 3 days post initial STZ stimulation and measured on day 14 by elevated plus maze test (reference value: 51.17%). The format is functional. As to conditions: time 3-12 day. Put shortly:
as §1

Data set [10] can be described thus: Effect on locomotory activity in STZ-induced mouse model of Alzheimer's disease assessed as number of crossing 0.5 mg/kg, ip treated from 3 to 12 days by open field test (reference value: 114.00 +/- 3.12). The conditions noted are these: in vivo, time 3-12 day. The format is organism-based.
Data set [11] can be described thus: Effect on behavioral activity in STZ-induced mouse model of Alzheimer's disease assessed as rearing at 0.5 mg/kg, ip treated from 3 to 12 days by open field test (reference value: 53.60 +/- 1.62). Format: organism-based. The conditions noted are these: in vivo, time 3-12 day.
For data set [12], the system named is Mus musculus. The experiment in a line: Antialzheimer activity in streptozotocin-induced mouse model of memory impairment assessed as median time of avoidance latency descent at 0.5 mg/kg, ip treated from 3 to 12 days starting from 3 days post initial STZ stimulation and measured on day 16 by avoidance test (reference value: 14 sec). The format is functional. The conditions noted are these: time 3-12 day.

Regarding `Cc1cc(S(=O)(=O)N2CCOCC2)c(C(C)C)cc1O`, the result with Mus musculus [1] and in the data set on Mus musculus [2] was Active. For the same compound, the Time with Mus musculus [3] is reported as 116.5 s. Further, the Activity in the data set on Mus musculus [4] is recorded as 14.3%; in the data set with Mus musculus [5], 25.11%; in data set [6] it was 43.8; in data set [7], 116.3. Also, the IC50 (as a rule, the concentration at which inhibition is half-maximal) on Acetylcholinesterase was found to be 5.64 µM.

As to `Cc1cc(S(=O)(=O)Nc2ccccc2O)c(C(C)C)cc1O`, the outcome in the data set on Mus musculus [1] and in the data set with Mus musculus [2] was Active. The Time with Mus musculus [3] is recorded as 107 s. For the same compound, the Activity in the data set on Mus musculus [4] is recorded as 42%; with Mus musculus [5], 41.9%; in data set [6], 44.56; in [7] it was 107. Inhibition at Acetylcholinesterase was half-maximal at 8.74 µM (IC50).

With `Cc1cc(S(=O)(=O)Nc2cnccn2)c(C(C)C)cc1O`, the result in the data set on Mus musculus [1] and in the data set on Mus musculus [2] was Active. Further, the Time in the data set with Mus musculus [3] is recorded as 80 s. In addition, the Activity with Mus musculus [4] is reported as 19.3%; in the data set on Mus musculus [5] it was 47.7%; in data set [6], 50.17; in [7], 108.34. The half-inhibitory concentration (IC50) against Acetylcholinesterase came out at 7.34 µM.

For `Cc1ccc(C(C)C)cc1O` [CARVACROL], the IC50 against Acetylcholinesterase stood at 284 µM.

For the compound `COc1ccc2c3c1O[C@H]1C[C@@H](O)C=C[C@@]31CCN(C)C2` [GALANTAMINE], the Activity in the data set on Mus musculus [8] turned out to be 6.6%; with Mus musculus [9], 22.3%; in data set [10], 122.5; in data set [11], 54.23. Besides, the Time in the data set on Mus musculus [12] came to 122.5 s.

For the compound `Cc1cc(S(=O)(=O)NCc2ccccn2)c(C(C)C)cc1O`, the Time with Mus musculus [3] turned out to be 72 s. In addition, the Activity came out at 76% with Mus musculus [4], 69.44% in the data set with Mus musculus [5], 46.17 in data set [6] and 102.45 in data set [7]. This compound yielded a concentration for half-maximal inhibition (IC50) at Acetylcholinesterase of 6.99 µM.

Take `Cc1cc(S(=O)(=O)NN)c(C(C)C)cc1O`: the outcome in the data set on Mus musculus [1] and in the data set on Mus musculus [2] was Active. In addition, in the data set with Mus musculus [3], the Time stood at 130 s. Besides, the Activity with Mus musculus [4] was found to be 17.1%; with Mus musculus [5], 43.31%; in [6], 44.18; in data set [7] it was 98.45. 9.24 µM corresponded to half-maximal inhibition at Acetylcholinesterase (IC50).
